The values below come from ChEMBL document CHEMBL2390837, “Synthesis, cytotoxic activity and DNA-interaction studies of novel anthraquinone-thiosemicarbazones with tautomerizable methylene group” (Eur J Med Chem, 2013).

Usually IC50 stands for the midpoint of a concentration-inhibition curve.

Structures are written as SMILES. Calls of active or inactive are those of the source. The calls are words filed in the database; no cut-off is given here.

Assay [1] has as its system HeLa. As to the kind of experiment: Cell cycle arrest in human HeLa cells assessed as accumulation at G1 phase at 2 times IC50 after 24 hrs by propidium iodide staining-based FACS flow cytometric analysis (reference value: 51.97%). The class given is functional.
Assay [2] has as its system HeLa. Description: Cell cycle arrest in human HeLa cells assessed as accumulation at G2/M phase at IC50 after 24 hrs by propidium iodide staining-based FACS flow cytometric analysis (reference value: 21.66%). The format is functional.
Assay [3] concerns HeLa. As to the kind of experiment: Induction of apoptosis in human HeLa cells at IC90 after 24 hrs by propidium iodide staining-based FACS flow cytometric analysis in presence of caspase-9 inhibitor Z-LEHD-FMK. The format is functional, cell-based. In general terms: In flow cytometry, cells or beads pass a laser one at a time.
The test system of another assay is A549. Description: Cytotoxicity against human A549 cells after 72 hrs by MTT assay. The class given is functional, cell-based. The conditions noted are these: A549, 72 h. In a few lines: (§1)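 Cells seeded in 96-well plates: HeLa 2000, MDA-MB-361 7000, MDA-MB-453 3000, K562, A549 and MRC-5 5000 per well. Compounds added at 5–100 μM (final), DMSO ≤0.5%, in RPMI-1640 with 10% FBS. Added after 24 h, except K562 at 2 h after seeding. Exposure 72 h, then MTT 4 h at 37 °C, SDS solubilization, A570 read. IC50 is the mean ± SD of three independent experiments.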

For assay [4], the system named is HeLa. Description: Induction of apoptosis in human HeLa cells at IC90 after 24 hrs by propidium iodide staining-based FACS flow cytometric analysis in presence of caspase-3 inhibitor Z-DEVD-FMK. The class given is functional, cell-based.
The test system of assay [5] is HeLa. Description: Induction of apoptosis in human HeLa cells at IC90 after 24 hrs by propidium iodide staining-based FACS flow cytometric analysis in presence of caspase-8 inhibitor Z-IETD-FMK. The class given is functional, cell-based.
The test system of assay [6] is HeLa. Description: Cell cycle arrest in human HeLa cells assessed as accumulation at S phase at IC50 after 24 hrs by propidium iodide staining-based FACS flow cytometric analysis (reference value: 16.22%). The class given is functional.
Another assay concerns MDA-MB-453. Description: Cytotoxicity against human MDA-MB-453 cells after 72 hrs by MTT assay. The following applies: MDA-MB-453, 72 h. The class given is functional, cell-based. In a few lines: as §1
On the technique in general: Tetrazolium assays rely on reduction of a dye to a coloured formazan, in cell work by metabolically active cells.

The next assay relates to MRC5. As to the kind of experiment: Cytotoxicity against human MRC5 cells after 72 hrs by MTT assay. The class given is cell-based. The conditions noted are these: MRC5, 72 h. In a few lines:
as §1

A further assay deals with Escherichia coli. As to the kind of experiment: Induction of Escherichia coli XL1 blue pUC18 DNA cleavage assessed as conversion of supercoiled DNA to relaxed circular DNA at 2 mM after 90 mins by agarose gel electrophoresis. In a few lines: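 Supercoiled pUC18 (262 ng, from E. coli XL1 blue) incubated with 2 mM compound in 20 μL of 40 mM bicarbonate buffer pH 8.4 at 37 °C for 90 min. Reaction stopped with loading buffer. Analyzed on 1% agarose in TAE pH 8.24 at 80 V and stained with ethidium bromide (0.5 µg/mL).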

In assay [7] the test system is HeLa. As to the kind of experiment: Cell cycle arrest in human HeLa cells assessed as accumulation at S phase at 2 times IC50 after 24 hrs by propidium iodide staining-based FACS flow cytometric analysis (reference value: 16.22%). The format is functional.
The subject of assay [8] is HeLa. As to the kind of experiment: Cell cycle arrest in human HeLa cells assessed as accumulation at subG1 phase at IC50 after 24 hrs by propidium iodide staining-based FACS flow cytometric analysis (reference value: 9.10%). The class given is functional.
The test system of another assay is K562. As to the kind of experiment: Cytotoxicity against human K562 cells after 72 hrs by MTT assay. The format is functional, cell-based. The following applies: K562, 72 h. In short, it runs like this: as §1
Assay [9] has as its system Radical scavenging activity. Description: Antioxidant activity assessed as DPPH radical scavenging activity after 30 mins by spectrophotometric analysis. The class given is functional. In short, it runs like this:
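Test solutions at 8–1000 μM in methanol mixed 1:1 by volume with 200 μM DPPH in methanol, kept 30 min in the dark at room temperature. Absorbance read at 517 nm against blanks without DPPH. Percent scavenging = (A_DPPH − A_sample)/A_DPPH × 100. IC50 (concentration halving DPPH absorbance) read from a plot of % versus concentration. Ascorbic acid and BHT used as standards.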

Assay [10] concerns HeLa. As to the kind of experiment: Cell cycle arrest in human HeLa cells assessed as accumulation at G2/M phase at 2 times IC50 after 24 hrs by propidium iodide staining-based FACS flow cytometric analysis (reference value: 21.66%). The format is functional.
In a further assay the test system is MDA-MB-361. Description: Cytotoxicity against human MDA-MB-361 cells after 72 hrs by MTT assay. The class given is functional, cell-based. The following applies: MDA-MB-361, 72 h. In a few lines: as §1
The next assay concerns DNA. As to the kind of experiment: Binding affinity to calf thymus DNA at 20 to 80 uM after 1.5 hrs by UV-vis spectrophotometric analysis. The following applies: Bos taurus. The format is nucleic-acid assay. In a few lines: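 UV–Vis spectra (200–800 nm, 1 cm cells) of compound at 20, 40, 60 or 80 μM, with or without 0.12 mM CT-DNA. CT-DNA was dissolved in 10 mM Tris-HCl pH 7.9. Mixtures were in 40 mM bicarbonate buffer pH 8.4, incubated 1.5 h at 37 °C with occasional vortexing.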

Assay [11] has as its system HeLa. As to the kind of experiment: Cytotoxicity against human HeLa cells after 72 hrs by MTT assay. The class given is functional, cell-based. In a few lines: as §1
For assay [12], the system named is HeLa. Description: Cell cycle arrest in human HeLa cells assessed as accumulation at subG1 phase at 2 times IC50 after 24 hrs by propidium iodide staining-based FACS flow cytometric analysis (reference value: 9.10%). The format is functional.
The subject of assay [13] is HeLa. Description: Cell cycle arrest in human HeLa cells assessed as accumulation at G1 phase at IC50 after 24 hrs by propidium iodide staining-based FACS flow cytometric analysis (reference value: 51.97%). The format is functional.

Take `CCOC(=O)/C(CC(=O)c1cccc2c1C(=O)c1ccccc1C2=O)=N\NC(=S)NC1CCCCC1`: the outcome in the assay with HeLa [1], with HeLa [2], with HeLa [3], in the assay on HeLa [4], in the assay on HeLa [5] and in the assay with HeLa [6] was Active. Further, the result in the assay with HeLa [7], in the assay on HeLa [8], in the assay on HeLa [10], in the assay on DNA, in the assay with HeLa [12] and with HeLa [13] was Active. For the same compound, the IC50 in the assay on A549 is 13.9 µM; with MDA-MB-453, 4.64 µM; in the assay on MRC5, 13.6 µM; in the assay on K562, 2.35 µM; in [9], 16.4 µM; in the assay with MDA-MB-361, 32.6 µM. In the assay on HeLa [11], this compound registered a half-maximal inhibitory concentration (IC50) of 9.15 µM. Besides, the outcome in the assay with Escherichia coli was inactive.

Turning to `CCOC(=O)/C(CC(=O)c1cccc2c1C(=O)c1ccccc1C2=O)=N\Nc1ccccc1`, the IC50 with A549, in the assay on MDA-MB-453, with MRC5, in the assay with K562, in the assay with MDA-MB-361 and with HeLa [11] was 40 µM in each case.

As to `CCOC(=O)/C(CC(=O)c1cccc2c1C(=O)c1ccccc1C2=O)=N\NC(=S)NCc1cccnc1`, the result in the assay on HeLa [1], in the assay on HeLa [2], in the assay on HeLa [3], with HeLa [4], in the assay with HeLa [5] and in the assay on HeLa [6] was Active. In addition, the outcome in the assay with HeLa [7], in the assay on HeLa [8], with HeLa [10], in the assay with DNA, in the assay with HeLa [12] and in the assay with HeLa [13] was Active. In addition, the IC50 with A549 was 23.4 µM; in the assay on MDA-MB-453, 17.7 µM; in the assay on MRC5, 13.6 µM; in the assay on K562, 2.17 µM; in assay [9] it was 46.9 µM; in the assay with MDA-MB-361 it was 50.5 µM. In the assay with HeLa [11], half-maximal inhibition (IC50) required 18.1 µM. Besides, in the assay on Escherichia coli, the result was inactive.

As for `CCOC(=O)/C(=C/C(=O)c1cccc2c1C(=O)c1ccccc1C2=O)Nc1ccccc1`, the 50% inhibitory concentration (IC50) in the assay with A549, in the assay with MDA-MB-453, in the assay on MRC5, in the assay on K562, in the assay on MDA-MB-361 and in the assay on HeLa [11] was 100 µM throughout.

As to `Cc1cc(C(C)(C)C)c(O)c(C(C)(C)C)c1` [BUTYLATED HYDROXYTOLUENE], the IC50 in assay [9] was 33.9 µM.

Consider `CCOC(=O)/C(CC(=O)c1cccc2c1C(=O)c1ccccc1C2=O)=N\NC(=S)NCc1ccco1`, for which the outcome with HeLa [1], with HeLa [2], in the assay with HeLa [3], in the assay with HeLa [4], in the assay on HeLa [5] and in the assay with HeLa [6] was Active. In addition, the outcome with HeLa [7], in the assay on HeLa [8], in the assay on HeLa [10], with DNA, with HeLa [12] and with HeLa [13] was Active. The IC50 turned out to be 22.6 µM with A549; 19.4 µM in the assay on MDA-MB-453; 38.6 µM with MRC5; 2.63 µM in the assay on K562; 35.8 µM in assay [9]; 47.8 µM in the assay on MDA-MB-361. Moreover, inhibition in the assay with HeLa [11] was half-maximal at 19 µM (IC50). In the assay on Escherichia coli, the result was inactive.

Consider `O=C1O[C@H]([C@@H](O)CO)C(O)=C1O` [ASCORBIC ACID], for which the IC50 in assay [9] was 15.9 µM.
